Source: ChEMBL document CHEMBL1143019, “Hybrid molecules of estrone: new compounds with potential antibacterial, antifungal, and antiproliferative activities” (2007)
Converted amounts (≈) assume the structure as drawn.

Tests used:
Staphylococcus aureus [1] = assay: Antibacterial activity against Staphylococcus aureus SG 511 after 24 hrs by micro-broth dilution method; type: functional; settings: SG 511, 24 h
How it was run: (§1)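 Microbroth dilution per NCCLS guidelines. Bacteria grown overnight at 37 °C in Mueller–Hinton broth. Compound solution serially diluted twofold in MHB, then wells inoculated to a final 5×10⁵ CFU/mL. Incubated 24 h at 37 °C. MIC (µg/mL) read on an automatic plate reader as the lowest dilution allowing no visible growth.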

Staphylococcus aureus [2] = assay: Antibacterial activity against methicillin-resistant Staphylococcus aureus 994/93 after 24 hrs by micro-broth dilution method; type: functional
How it was run: (§2)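 Broth microdilution per NCCLS in Mueller–Hinton broth. Overnight cultures grown at 37 °C. Compound serially diluted twofold, then wells inoculated to a final 5×10⁵ CFU/mL. Plates held at 37 °C for 24 h. MIC (µg/mL) read on an automatic plate reader as the lowest dilution with no visible growth.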

Staphylococcus aureus [3] = assay: Antibacterial activity against methicillin-resistant Staphylococcus aureus 134/94 after 24 hrs by microbroth dilution method; type: functional; how it was run: as §2
Micrococcus luteus = assay: Antibacterial activity against Micrococcus luteus ATCC 10240 after 24 hrs by microbroth dilution method; type: functional; settings: ATCC 10240, 24 h; how it was run: as §1
Enterococcus faecalis = assay: Antibacterial activity against Enterococcus faecalis 1528 after 24 hrs by micro-broth dilution method; type: functional; how it was run: as §1
[4] = test system: Mycolicibacterium smegmatis; assay: Antimicrobial activity against Mycobacterium smegmatis SG 987 after 24 hrs by micro-broth dilution method; type: functional; how it was run: as §1
Mycolicibacterium aurum = assay: Antimicrobial activity against Mycobacterium aurum SB 66 after 24 hrs by micro-broth dilution method; type: functional; how it was run: as §1
Mycolicibacterium vaccae = assay: Antimicrobial activity against Mycobacterium vaccae 10670 after 24 hrs by micro-broth dilution method; type: functional; how it was run: as §1
[5] = test system: Mycolicibacterium fortuitum; assay: Antimicrobial activity against Mycobacterium fortuitum Borstel after 24 hrs by microbroth dilution method; type: functional; how it was run: as §1
[6] = test system: Mycobacterium tuberculosis; assay: Antimicrobial activity against Mycobacterium tuberculosis My 331/88 after 14 days; type: functional; settings: 336 h
[7] = test system: Mycobacterium tuberculosis; assay: Antimicrobial activity against Mycobacterium tuberculosis My 331/88 after 21 days; type: functional; settings: 504 h
Mycobacterium avium [8] = assay: Antimicrobial activity against Mycobacterium avium My 330/88 after 14 days; type: functional; settings: 336 h
Mycobacterium avium [9] = assay: Antimicrobial activity against Mycobacterium avium My 330/88 after 21 days; type: functional; settings: 504 h
Mycobacterium kansasii [10] = assay: Antimicrobial activity against Mycobacterium kansasii My 235/80 after 7 days; type: functional; settings: 168 h
How it was run: (§3)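 Run in Šula semisynthetic liquid medium containing bovine serum. Compounds added as DMSO solutions at final concentrations of […]. Each strain was also inoculated onto Löwenstein–Jensen medium to control inoculum sterility and growth.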

Mycobacterium kansasii [11] = assay: Antimicrobial activity against Mycobacterium kansasii My 235/80 after 14 days; type: functional; settings: 336 h; how it was run: as §3
Mycobacterium kansasii [12] = assay: Antimicrobial activity against Mycobacterium kansasii My 235/80 after 21 days; type: functional; settings: 504 h; how it was run: as §3
Mycobacterium kansasii [13] = assay: Antimicrobial activity against Mycobacterium kansasii My 6509/96 after 7 days; type: functional; settings: 168 h; how it was run: as §3
Mycobacterium kansasii [14] = assay: Antimicrobial activity against Mycobacterium kansasii My 6509/96 after 14 days; type: functional; settings: 336 h; how it was run: as §3
Mycobacterium kansasii [15] = assay: Antimicrobial activity against Mycobacterium kansasii My 6509/96 after 21 days; type: functional; settings: 504 h; how it was run: as §3
L929 = assay: Antiproliferative activity against mouse L929 cells after 72 hrs; type: functional; settings: L929, 72 h
How it was run: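 About 10,000 adherent cells per well in RPMI 1640 with 10% heat-inactivated FBS and penicillin/streptomycin, without HEPES. Exposed to 10 concentrations for 72 h at 37 °C in humidified 5% CO₂. Monolayers fixed with glutaraldehyde, stained 15 min with 0.05% methylene blue, and eluted with 0.33 N HCl; OD read at 630 nm. GI50 derived from dose–response curves relative to control.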

K562 = assay: Antiproliferative activity against human K562 cells after 72 hrs; type: functional; settings: K562, 72 h
How it was run: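 About 10,000 suspension cells per well in RPMI 1640 with 10% heat-inactivated FBS and penicillin/streptomycin, without HEPES. Exposed to 10 concentrations for 72 h at 37 °C in humidified 5% CO₂. Wells diluted 1:50 in CASYTON and counted electronically, each result the mean of three successive counts. GI50 is where the concentration–response curve crosses 50% of control cell count.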

HeLa = assay: Cytotoxicity against human HeLa cells after 72 hrs; type: functional; settings: for CC50: Homo sapiens, HeLa, 72 h
How it was run: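 About 10,000 cells per well in RPMI 1640 were preincubated 48 h without compound. The 10 test concentrations were then applied onto the monolayers and incubated 72 h at 37 °C in humidified 5% CO₂. Monolayers fixed with glutaraldehyde, stained with 0.05% methylene blue, and eluted with 0.33 N HCl; optical density measured at 630 nm.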

Candida albicans [16] = assay: Antifungal activity against Candida albicans ATCC 44859 after 24 hrs; type: functional; settings: ATCC 44859, 24 h
How it was run: (§4)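 Modified NCCLS M27-A broth microdilution with clinical isolates subcultured on Sabouraud dextrose agar. Suspensions diluted 1:50 in RPMI 1640 to give a final inoculum of 0.5–2.5×10³ CFU/mL for yeasts or 0.5–5×10⁴ CFU/mL for molds. The RPMI had L-glutamine, no bicarbonate, and 0.165 M MOPS to pH 7.0. Twofold dilutions from 250 to 0.49. Plates held at 35 °C, humid, without agitation. MIC is the lowest concentration giving ≥80% inhibition versus drug-free control, read at 24 and 48 h.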

Candida albicans [17] = assay: Antifungal activity against Candida albicans ATCC 44859 after 48 hrs; type: functional; settings: ATCC 44859, 48 h; how it was run: as §4
Candida tropicalis [18] = assay: Antifungal activity against Candida tropicalis 156 after 24 hrs; type: functional; how it was run: as §4
Candida tropicalis [19] = assay: Antifungal activity against Candida tropicalis 156 after 48 hrs; type: functional; how it was run: as §4
Pichia kudriavzevii [20] = assay: Antifungal activity against Candida krusei E28 after 24 hrs; type: functional; how it was run: as §4
Pichia kudriavzevii [21] = assay: Antifungal activity against Candida krusei E28 after 48 hrs; type: functional; how it was run: as §4
Nakaseomyces glabratus [22] = assay: Antifungal activity against Candida glabrata 20/I after 24 hrs; type: functional; how it was run: as §4
Nakaseomyces glabratus [23] = assay: Antifungal activity against Candida glabrata 20/I after 48 hrs; type: functional; how it was run: as §4
Trichosporon beigelii [24] = assay: Antifungal activity against Trichosporon beigelii 1188 after 24 hrs; type: functional; how it was run: as §4
Trichosporon beigelii [25] = assay: Antifungal activity against Trichosporon beigelii 1188 after 48 hrs; type: functional; how it was run: as §4
Aspergillus fumigatus [26] = assay: Antifungal activity against Aspergillus fumigatus 231 after 24 hrs; type: functional; how it was run: as §4
Aspergillus fumigatus [27] = assay: Antifungal activity against Aspergillus fumigatus 231 after 48 hrs; type: functional; how it was run: as §4
Lichtheimia corymbifera [28] = assay: Antifungal activity against Absidia corymbifera 272 after 24 hrs; type: functional; how it was run: as §4
Lichtheimia corymbifera [29] = assay: Antifungal activity against Absidia corymbifera 272 after 48 hrs; type: functional; how it was run: as §4
Trichophyton benhamiae [30] = assay: Antifungal activity against Trichophyton mentagrophytes 445 after 72 hrs; type: functional, Arthroderma benhamiae
How it was run: (§5)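 Same modified M27-A microdilution with the mold inoculum of 0.5–5×10⁴ CFU/mL. Medium was RPMI 1640 with L-glutamine, no bicarbonate, and 0.165 M MOPS at pH 7.0. Twofold dilutions from 250 to 0.49. Incubated at 35 °C in a humid atmosphere.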

Trichophyton benhamiae [31] = assay: Antifungal activity against Trichophyton mentagrophytes 445 after 120 hrs; type: functional, Arthroderma benhamiae; how it was run: as §5

Clc1ccc(CSc2ccncc2)cc1
MIC (Staphylococcus aureus [1]): 50 µg/mL (≈ 212 µM)
MIC (Staphylococcus aureus [2]): 100 µg/mL (≈ 424 µM)
MIC (Staphylococcus aureus [3]): > 100 µg/mL
MIC (Micrococcus luteus): 50 µg/mL (≈ 212 µM)
MIC (Enterococcus faecalis): 100 µg/mL (≈ 424 µM)
MIC [4]: 25 µg/mL (≈ 106 µM)
MIC (Mycolicibacterium aurum): 12.5 µg/mL (≈ 53 µM)
MIC (Mycolicibacterium vaccae): 25 µg/mL (≈ 106 µM)
MIC [5]: 12.5 µg/mL (≈ 53 µM)
MIC [6]: 32 µM (≈ 7.54 µg/mL)
MIC [7]: 62.5 µM (≈ 14.7 µg/mL)
MIC (Mycobacterium avium [8]): 62.5 µM (≈ 14.7 µg/mL)
MIC (Mycobacterium avium [9]): 62.5 µM (≈ 14.7 µg/mL)
MIC (Mycobacterium kansasii [10]): 32 µM (≈ 7.54 µg/mL)
MIC (Mycobacterium kansasii [11]): 62.5 µM (≈ 14.7 µg/mL)
MIC (Mycobacterium kansasii [12]): 62.5 µM (≈ 14.7 µg/mL)
MIC (Mycobacterium kansasii [13]): 32 µM (≈ 7.54 µg/mL)
MIC (Mycobacterium kansasii [14]): 62.5 µM (≈ 14.7 µg/mL)
MIC (Mycobacterium kansasii [15]): 62.5 µM (≈ 14.7 µg/mL)
GI50 (L929): 21.2 µg/mL (≈ 89.9 µM)
GI50 (K562): 19.8 µg/mL (≈ 84 µM)
CC10 (HeLa): 8.6 µg/mL (≈ 36.5 µM)
CC50 (HeLa): 16.3 µg/mL (≈ 69.1 µM)

C[C@]12CC[C@@H]3c4ccc(OCCCCCCC[n+]5ccc(SCc6ccc(Cl)cc6)cc5)cc4CC[C@H]3[C@@H]1CCC2=O.[Br-]
MIC (Staphylococcus aureus [1]): 3.12 µg/mL
MIC (Staphylococcus aureus [2]): 3.12 µg/mL
MIC (Staphylococcus aureus [3]): 3.12 µg/mL
MIC (Micrococcus luteus): 0.8 µg/mL
MIC (Enterococcus faecalis): 3.12 µg/mL
MIC [4]: 6.25 µg/mL
MIC (Mycolicibacterium aurum): 3.12 µg/mL
MIC (Mycolicibacterium vaccae): 1.56 µg/mL
MIC [5]: 6.25 µg/mL
MIC [6]: 16 µM
MIC [7]: 16 µM
MIC (Mycobacterium avium [8]): 8 µM
MIC (Mycobacterium avium [9]): 8 µM
MIC (Mycobacterium kansasii [10]): 16 µM
MIC (Mycobacterium kansasii [11]): 16 µM
MIC (Mycobacterium kansasii [12]): 16 µM
MIC (Mycobacterium kansasii [13]): 16 µM
MIC (Mycobacterium kansasii [14]): 16 µM
MIC (Candida albicans [16]): 7.8 µM
MIC (Candida albicans [17]): 7.8 µM
MIC (Candida tropicalis [18]): 15.6 µM
MIC (Candida tropicalis [19]): 15.6 µM
MIC (Pichia kudriavzevii [20]): 7.8 µM
MIC (Pichia kudriavzevii [21]): 15.6 µM
MIC (Nakaseomyces glabratus [22]): 15.6 µM
MIC (Nakaseomyces glabratus [23]): 15.6 µM
MIC (Trichosporon beigelii [24]): 7.8 µM
MIC (Trichosporon beigelii [25]): 7.8 µM
MIC (Aspergillus fumigatus [26]): 15.6 µM
MIC (Aspergillus fumigatus [27]): 31 µM
MIC (Lichtheimia corymbifera [28]): 62.5 µM
MIC (Lichtheimia corymbifera [29]): 62.5 µM
MIC (Trichophyton benhamiae [30]): 7.8 µM
MIC (Trichophyton benhamiae [31]): 15.6 µM
GI50 (L929): 2.8 µg/mL
GI50 (K562): 1 µg/mL
CC10 (HeLa): 1.9 µg/mL
CC50 (HeLa): 4.1 µg/mL

c1ccc(CSc2ccncc2)cc1
MIC (Staphylococcus aureus [1]): 100 µg/mL (≈ 497 µM)
MIC (Staphylococcus aureus [2]): 100 µg/mL (≈ 497 µM)
MIC (Staphylococcus aureus [3]): > 100 µg/mL
MIC (Micrococcus luteus): 100 µg/mL (≈ 497 µM)
MIC (Enterococcus faecalis): 100 µg/mL (≈ 497 µM)
MIC [4]: 100 µg/mL (≈ 497 µM)
MIC (Mycolicibacterium aurum): 25 µg/mL (≈ 124 µM)
MIC (Mycolicibacterium vaccae): 50 µg/mL (≈ 248 µM)
MIC [5]: 50 µg/mL (≈ 248 µM)
MIC [6]: 125 µM (≈ 25.2 µg/mL)
MIC [7]: 125 µM (≈ 25.2 µg/mL)
MIC (Mycobacterium avium [8]): 125 µM (≈ 25.2 µg/mL)
MIC (Mycobacterium avium [9]): 125 µM (≈ 25.2 µg/mL)
MIC (Mycobacterium kansasii [10]): 62.5 µM (≈ 12.6 µg/mL)
MIC (Mycobacterium kansasii [11]): 125 µM (≈ 25.2 µg/mL)
MIC (Mycobacterium kansasii [12]): 125 µM (≈ 25.2 µg/mL)
MIC (Mycobacterium kansasii [13]): 62.5 µM (≈ 12.6 µg/mL)
MIC (Mycobacterium kansasii [14]): 125 µM (≈ 25.2 µg/mL)
MIC (Mycobacterium kansasii [15]): 125 µM (≈ 25.2 µg/mL)
GI50 (L929): 34.3 µg/mL (≈ 170 µM)
GI50 (K562): > 50 µg/mL
CC10 (HeLa): 14 µg/mL (≈ 69.6 µM)
CC50 (HeLa): 23.6 µg/mL (≈ 117 µM)
